Assay outcomes as filed in PubChem BioAssay.
CTSL1 counter = counter-screen for PFM18AAP inhibitors: inhibitors of F. hepatica cathepsin L1; inhibition, % at 5.96 µM; actives 0.49% (n = 300,000); recombinant F. hepatica cathepsin L1, Z-Leu-Arg-MCA fluorescence; AID 1906;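 active means inhibition above the mean of all tested compounds plus 3 SD, set per screening campaign, cut at about 17% in these data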;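 further: 0% = plate median of test compound wells and 100% = 1 µM Z-Phe-Ala-diazomethylketone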
H9c2 protect = myocardial damage modulation in H9c2 cells | AID 588492 | protection from H2O2 cell death, % at 20 µM | actives 0.63% (n = 360,000) | H9c2 cardiomyocytes, H2O2 injury protection, ATPLite, 2 h;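 active means compounds giving at least 50% protection of heart cells from peroxide-induced death in the single-dose screen, raw or plate-pattern-corrected value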;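 further: 0% = DMSO wells with peroxide and 100% = DMSO wells without peroxide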
T cruzi inh = T. cruzi replication inhibition; inhibition, % (test concentration not listed); AID 1885; actives 1.4% (n = 300,000); T. cruzi beta-gal in NIH3T3, luminescence, 90 h;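 active means mean inhibition across valid replicates above about 55%, limit read from the data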;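 further: signal also drops with host cell toxicity which is not excluded here; 0% = plate median of DMSO wells and 100% = zero luminescence signal; higher percent means less beta-gal luminescence so fewer parasites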
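Assay system: NIH/3T3 fibroblasts plus reporter T. cruzi. Amount: NIH/3T3 cells, 5,000 per well. Buffer or medium: DMEM, 2% fetal bovine serum. Doses: compound pinned at 50 nL/well, DMSO. Schedule: ≥90 h infection period, 3 h prior cell attachment. Signal: luminescent β-galactosidase signal after 60 min lysis. Read-out: parasite load inhibition, %.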
PP5 primary = blocks human protein phosphatase 5 activity | P53041 | inhibition, % at 6.7 µM | actives 0.18% (n = 320,000) | purified PP5c, OMFP substrate fluorescence | AID 1987;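 active means inhibition above the campaign's mean inhibition across all tested compounds plus 3 SD, cut at about 9.5% in these data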;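 further: 0% = DMSO only and 100% = 100 µM cantharidin control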
p-CIP stab down = compounds decreasing mouse p/CIP protein stability. F442A p/CIP-EGFP cells, EGFP fluorescence, 16 h. actives 0.01% (n = 290,000). Q05BA5. decrease of EGFP signal, % at 10 µM;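 active means EGFP signal decrease of at least 30% at 10 µM or well 3 SD below plate mean, unless failing retest; inactive means the rest, including hits failing retest or dose response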
JMJD2C inh = blocks human GASC-1 demethylase activity | Q9H3R0 | GST-JMJD2C(1-420) H3K9me3 demethylation, DELFIA europium | inhibition, % at 2.35 µM | actives 0.069% (n = 330,000) | AID 2099;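 active means more than half of a compound's replicate wells show inhibition beyond 50%, single wells judged on their own value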;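 further: signal counts dimethyl H3K9 product captured on neutravidin plate; 0% = median of DMSO wells and 100% = 0.3 times that DMSO median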
Target sequence (Q9H3R0 1-420 limits assumed): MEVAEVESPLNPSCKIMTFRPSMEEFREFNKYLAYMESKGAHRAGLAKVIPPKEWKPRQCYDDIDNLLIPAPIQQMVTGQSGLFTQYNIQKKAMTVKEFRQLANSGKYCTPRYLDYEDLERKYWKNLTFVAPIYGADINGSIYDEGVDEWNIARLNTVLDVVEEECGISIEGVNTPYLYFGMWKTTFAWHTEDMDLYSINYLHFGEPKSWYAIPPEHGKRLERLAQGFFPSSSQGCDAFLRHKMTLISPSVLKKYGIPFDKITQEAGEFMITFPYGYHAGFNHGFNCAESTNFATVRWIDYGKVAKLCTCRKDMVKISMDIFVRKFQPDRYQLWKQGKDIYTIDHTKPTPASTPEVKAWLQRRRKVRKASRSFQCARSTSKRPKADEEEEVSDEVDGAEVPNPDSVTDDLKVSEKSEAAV
* = called active by the depositor; . = no result shown. An excerpt weighted towards active compounds, which were near 2.4% of everything screened.

SMILES | CTSL1 counter | H9c2 protect | T cruzi inh | PP5 primary | p-CIP stab down | JMJD2C inh
C=CCNC(=S)N/N=C/c1ccc(-c2cc(Cl)ccc2Cl)o1 | 2 | -4 | 17 | 0 | -4 | 4
CCc1nnc(NC(=O)CSc2nnc(CNc3ccc(OC)cc3)n2CC)s1 | -3 | 27 | -5 | 1 | -17 | -16
Fc1ccc(CSc2ccc3nnc(-c4cccnc4)n3n2)cc1 | 3 | 80* | 8 | -1 | 6 | -12
COc1ccc(C2c3[nH]c4ccccc4c3CCN2Cc2cccn2-c2ncccn2)cc1C (stereo not drawn) | 1 | -2 | 79* | 3 | 5 | -7
CN(CC(=O)NCC1CCCCC1)CC(=O)Nc1ccc(F)cc1 | . | 8 | . | -1 | . | .
CC(C)COc1nc2ccccc2c(=O)n1OCC(=O)O | -1 | 58* | 6 | 1 | -10 | 6
CC(C)=CCCC(C)CN(C)CCc1ccccn1 (stereo not drawn) | 3 | 2 | 63* | 0 | -5 | 2
COc1ccc([C@H]2C[C@@H](O)[C@H](n3cc(COC(=O)c4ccccc4)nn3)CN2CC2CCCCC2)cc1 | . | -9 | . | . | . | .
Cn1c(=O)c(=O)n(C)c2cc(S(=O)(=O)CCC(=O)Nc3ccc(C(F)(F)F)cc3)ccc21 | 17* | -7 | -25 | -1 | -10 | 6
CCOC(=O)c1c(C)[nH]c(C(=O)OC(C)C(=O)Nc2ccccc2OC)c1C (stereo not drawn) | 2 | -4 | 22 | 3 | -8 | -20
Nc1cc(Cl)ccc1C(=O)OCC(=O)NCc1cccs1 | . | -5 | . | . | . | 1
Cc1ccc2nc(N(CCCN(C)C)C(=O)c3ccco3)sc2c1 | 0 | 15 | 56* | 0 | 0 | -6
C#CCOCCOCCOCCNc1nc(N2CCN(C(=O)[C@H]([C@@H](C)CC)n3cc([C@@H](N)CO)nn3)CC2)nc(N2CCN(C(=O)[C@H](CCCCN)n3cc([C@@H](N)C(C)CC)nn3)CC2)n1 (stereo partly drawn) | 4 | -4 | -4 | 0 | -13 | -1
CC(=O)Nc1ccc(S(=O)(=O)N2CCC(c3nc4ccc(C)cc4[nH]3)CC2)cc1 | -4 | 8 | 5 | 2 | -17 | -12
CCOC(=O)C1CCN(c2cc3c(cc2NC(=O)c2ccccc2)n(C)c(=O)n3C)CC1 | 12 | 66* | 5 | 2 | -14 | -10
Cc1cc(C)c2sc(N(CCCN(C)C)C(=O)c3ccc(S(=O)(=O)N(C)C4CCCCC4)cc3)nc2c1 | 1 | -26 | 55* | 1 | . | -11
Cn1c2ccccc2c(=O)c2ccc(NCc3ccc4c(c3)OCO4)cc21 | . | 71* | . | . | . | .
C[C@@H]1CN([C@H](C)CO)C(=O)CCCn2cc(nn2)CO[C@H]1CN(C)S(=O)(=O)c1ccccc1C#N | . | -6 | . | . | . | .
C[C@@H]1NC(=O)N(c2ccc(F)cc2)C1=O | . | -5 | -5 | . | -24 | 7
COc1ccc(-c2cn[nH]c2-c2ccc(OC)cc2O)cc1 | 1 | -7 | -5 | 6 | -7 | -2
O=C(CSc1nc(N2CCOCC2)nc(N2CCOCC2)n1)Nc1cccc(C(F)(F)F)c1 | 0 | -1 | 3 | 3 | -10 | 6
O=C1c2ccccc2NC(c2ccc([N+](=O)[O-])cc2)N1O (stereo not drawn) | -4 | 62* | -22 | 1 | -10 | -16
CCNC(=S)NNC(=O)c1ccccn1 | 4 | 16 | -10 | 2 | -9 | 9
COc1cc(NC(=O)c2cccc3c(-c4cnn(C)c4)coc23)cc(OC)c1OC | . | 64* | . | . | . | .
CCn1c(/C=C/N(C)c2ccccc2)[n+](CC)c2ccc(Cl)cc21 | 1 | -20 | 77* | 0 | -37 | 5
Clc1ccc(/C=C/c2nc3ccccc3[nH]2)c(Cl)c1 | -2 | -24 | 58* | 1 | -10 | -2
O=C(CN1C(=O)NC2(CCCCCCC2)C1=O)Nc1ccc(Cl)cc1 | . | 2 | . | 4 | . | -1
COc1ccc(OC)c(CNC(=O)C2CCC(=O)N2C(C)C)c1 (stereo not drawn) | -2 | 1 | -3 | -4 | -3 | -5
C/C(=N\Nc1ccc(C)c(Cl)c1)c1ccncc1 | 19* | -4 | 27 | -5 | -5 | 11
Cc1ccnc(N/N=C/c2ccccc2)n1 | 0 | -7 | -9 | 1 | 10 | -15
